pIC50: −log10 of the molar value. Calls of active or inactive are those of the source. The calls are words filed in the database; no cut-off is given here.

Test [1] concerns Salmonella typhimurium. Nature of the test: Antimutagenic activity in Salmonella Typhimurium TA1535 carrying pSK1002 containing umuC'-lacZ fused gene assessed as suppression of 0.1 j/M2 UV light-induced SOS response to alteration in DNA synthesis at 0.6 mM measured by beta-galactosidase activity by Umu test. The format is functional, Salmonella enterica subsp. enterica serovar Typhimurium. The procedure, abridged:
(§1)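 S. typhimurium TA1535/pSK1002 (umuC′-′lacZ fusion on the plasmid). The overnight culture was diluted 50-fold in fresh TGA medium and grown at 37 °C to A600 0.25-0.30. SOS induction was read as β-galactosidase activity in Miller units. The S9 mix used rat liver S9 (phenobarbital/5,6-benzoflavone-pretreated males) with G-6-P, NADH and NADPH cofactors.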

Test [2] concerns Salmonella typhimurium. Nature of the test: Antimutagenic activity in Salmonella Typhimurium TA1535 carrying pSK1002 containing umuC'-lacZ fused gene assessed as suppression of furyfuramide-induced SOS response to alteration in DNA synthesis at 0.05 mM measured by beta-galactosidase activity by Umu test. The format is functional, Salmonella enterica subsp. enterica serovar Typhimurium. The procedure, abridged: as §1

The subject of test [3] is Salmonella typhimurium. Nature of the test: Antimutagenic activity in Salmonella Typhimurium TA1535 carrying pSK1002 containing umuC'-lacZ fused gene assessed as suppression of 0.1 j/M2 UV light-induced SOS response to alteration in DNA synthesis at 0.3 mM measured by beta-galactosidase activity by Umu test. The format is functional, Salmonella enterica subsp. enterica serovar Typhimurium. The procedure, abridged: as §1

Test [4] concerns Salmonella typhimurium. Nature of the test: Antimutagenic activity in Salmonella Typhimurium TA1535 carrying pSK1002 containing umuC'-lacZ fused gene assessed as suppression of Trp-P-1-induced SOS response to alteration in DNA synthesis at 0.3 mM measured by beta-galactosidase activity by Umu test. The format is functional, Salmonella enterica subsp. enterica serovar Typhimurium. The procedure, abridged:
as §1

Test [5] deals with Salmonella typhimurium. Nature of the test: Antimutagenic activity in Salmonella Typhimurium TA1535 carrying pSK1002 containing umuC'-lacZ fused gene assessed as suppression of activated MeIQ-induced SOS response to alteration in DNA synthesis at 0.1 mM measured by beta-galactosidase activity by Umu test. The format is functional, Salmonella enterica subsp. enterica serovar Typhimurium. The procedure, abridged: as §1

Test [6] deals with Salmonella typhimurium. Nature of the test: Inhibition of furyfuramide-induced SOS response to alteration in DNA synthesis in Salmonella Typhimurium TA1535 carrying pSK1002 containing umuC'-lacZ fused gene at 0.6 mM. The format is functional, Salmonella enterica subsp. enterica serovar Typhimurium. On the set-up: scale not given: the % may be the effect or the level left. The procedure, abridged: as §1

Test [7] deals with Salmonella typhimurium. Nature of the test: Antimutagenic activity in Salmonella Typhimurium TA1535 carrying pSK1002 containing umuC'-lacZ fused gene assessed as suppression of Trp-P-1-induced SOS response to alteration in DNA synthesis at 0.1 mM measured by beta-galactosidase activity by Umu test. The format is functional, Salmonella enterica subsp. enterica serovar Typhimurium. The procedure, abridged: as §1

In test [8] the test system is Salmonella typhimurium. Nature of the test: Antimutagenic activity in Salmonella Typhimurium TA1535 carrying pSK1002 containing umuC'-lacZ fused gene assessed as suppression of MeIQ-induced SOS response to alteration in DNA synthesis at 0.3 mM measured by beta-galactosidase activity by Umu test. The format is functional, Salmonella enterica subsp. enterica serovar Typhimurium. The procedure, abridged:
as §1

Test [9] deals with Salmonella typhimurium. Nature of the test: Inhibition of Trp-P-1-induced SOS response to alteration in DNA synthesis in Salmonella Typhimurium TA1535 carrying pSK1002 containing umuC'-lacZ fused gene. The following applies: Salmonella enterica, read-out: ID50 (the source's name). The format is functional, Salmonella enterica subsp. enterica serovar Typhimurium. The procedure, abridged:
as §1

Test [10] relates to Salmonella typhimurium. Nature of the test: Antimutagenic activity in Salmonella Typhimurium TA1535 carrying pSK1002 containing umuC'-lacZ fused gene assessed as suppression of furyfuramide-induced SOS response to alteration in DNA synthesis at 0.3 mM measured by beta-galactosidase activity by Umu test. The format is functional, Salmonella enterica subsp. enterica serovar Typhimurium. The procedure, abridged:
as §1

Test [11] deals with Salmonella typhimurium. Nature of the test: Antimutagenic activity in Salmonella Typhimurium TA1535 carrying pSK1002 containing umuC'-lacZ fused gene assessed as suppression of furyfuramide-induced SOS response to alteration in DNA synthesis at 0.1 mM measured by beta-galactosidase activity by Umu test. The format is functional, Salmonella enterica subsp. enterica serovar Typhimurium. The procedure, abridged: as §1

The subject of test [12] is Salmonella typhimurium. Nature of the test: Antimutagenic activity in Salmonella Typhimurium TA1535 carrying pSK1002 containing umuC'-lacZ fused gene assessed as suppression of 0.1 j/M2 UV light-induced SOS response to alteration in DNA synthesis at 0.05 mM measured by beta-galactosidase activity by Umu test. The format is functional, Salmonella enterica subsp. enterica serovar Typhimurium. The procedure, abridged: as §1

Test [13] concerns Salmonella typhimurium. Nature of the test: Antimutagenic activity in Salmonella Typhimurium TA1535 carrying pSK1002 containing umuC'-lacZ fused gene assessed as suppression of activated Trp-P-1-induced SOS response to alteration in DNA synthesis at 0.1 mM measured by beta-galactosidase activity by Umu test. The format is functional, Salmonella enterica subsp. enterica serovar Typhimurium. The procedure, abridged: as §1

The subject of test [14] is Salmonella typhimurium. Nature of the test: Antimutagenic activity in Salmonella Typhimurium TA1535 carrying pSK1002 containing umuC'-lacZ fused gene assessed as suppression of activated Trp-P-1-induced SOS response to alteration in DNA synthesis at 0.3 mM measured by beta-galactosidase activity by Umu test. The format is functional, Salmonella enterica subsp. enterica serovar Typhimurium. The procedure, abridged:
as §1

The subject of test [15] is Salmonella typhimurium. Nature of the test: Inhibition of activated MeIQ-induced SOS response to alteration in DNA synthesis in Salmonella Typhimurium TA1535 carrying pSK1002 containing umuC'-lacZ fused gene at 0.6 mM. The format is functional, Salmonella enterica subsp. enterica serovar Typhimurium. Also on record: scale not given: the % may be the effect or the level left. The procedure, abridged:
as §1

Test [16] relates to Salmonella typhimurium. Nature of the test: Inhibition of Trp-P-1-induced SOS response to alteration in DNA synthesis in Salmonella Typhimurium TA1535 carrying pSK1002 containing umuC'-lacZ fused gene at 0.6 mM. On the set-up: scale not given: the % may be the effect or the level left. The format is functional, Salmonella enterica subsp. enterica serovar Typhimurium. The procedure, abridged:
as §1

Test [17] has as its system Salmonella typhimurium. Nature of the test: Inhibition of activated Trp-P-1-induced SOS response to alteration in DNA synthesis in Salmonella Typhimurium TA1535 carrying pSK1002 containing umuC'-lacZ fused gene. The format is functional, Salmonella enterica subsp. enterica serovar Typhimurium. The following applies: Salmonella enterica, read-out: ID50 (the source's name). The procedure, abridged: as §1

The test system of test [18] is Salmonella typhimurium. Nature of the test: Antimutagenic activity in Salmonella Typhimurium TA1535 carrying pSK1002 containing umuC'-lacZ fused gene assessed as suppression of Trp-P-1-induced SOS response to alteration in DNA synthesis measured by beta-galactosidase activity by Umu test. The format is functional, organism-based. The following applies: Salmonella enterica subsp. enterica serovar Typhimurium. The procedure, abridged:
as §1

Regarding `COc1cc(-c2cc(=O)c3c(OC)c(OC)c(OC)c(OC)c3o2)ccc1O`, the Activity in the test with Salmonella typhimurium [1] turned out to be 495.7 Miller_unit; with Salmonella typhimurium [2], 551.2 Miller_unit; in the test with Salmonella typhimurium [3] it was 563.5 Miller_unit; in the test with Salmonella typhimurium [4], 219.1 Miller_unit; in the test on Salmonella typhimurium [5], 376.3 Miller_unit; in the test on Salmonella typhimurium [6], 28.7%. For the same compound, the Activity was found to be 285.4 Miller_unit in the test on Salmonella typhimurium [7]; 195.3 Miller_unit with Salmonella typhimurium [8]; 489.9 Miller_unit with Salmonella typhimurium [10]; 511.2 Miller_unit in the test with Salmonella typhimurium [11]; 574.1 Miller_unit in the test with Salmonella typhimurium [12]; 233.2 Miller_unit in the test with Salmonella typhimurium [13]. The results for the Activity in the test on Salmonella typhimurium [14], with Salmonella typhimurium [15] and in the test on Salmonella typhimurium [16] were 182.4 Miller_unit, 58.2% and 72.4%, respectively. Besides, the pIC50 in the test with Salmonella typhimurium [9] is 3.80; with Salmonella typhimurium [17] it was 3.47. For the same compound, the result with Salmonella typhimurium [18] was Active.

The values above are taken from ChEMBL document CHEMBL1148948, “Biotransformation of nobiletin by Aspergillus niger and the antimutagenic activity of a metabolite, 4'-hydroxy-5,6,7,8,3'-pentamethoxyflavone” (2004).
